The values that follow come from ChEMBL document CHEMBL1150238, “Podophyllotoxin directly binds a hinge domain in E2 of HPV and inhibits an E2/E7 interaction in vitro” (Bioorg Med Chem, 2008).

A word on the IC50: it is the midpoint of a concentration-inhibition curve. Usually Kd stands for the constant that tells how readily two partners part at equilibrium.

Assay [1] is described as follows: Cytotoxicity against mouse L210 cells after 48 hrs. In kind it is functional, cell-based. The following applies: L210, 48 h. Summed up: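 Cells seeded at 1.0 × 10⁴ per 100 µL and preincubated 24 h at 37 °C, 5% CO2. They were then exposed to graded compound concentrations for 48 h. WST-8 reagent added for 4 h, and absorbance read at 450 nm.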
The target in assay [2] is T1, Regulatory protein E2 (Human papillomavirus type 1a, UniProt P03118).
T1 sequence (P03118 whole entry): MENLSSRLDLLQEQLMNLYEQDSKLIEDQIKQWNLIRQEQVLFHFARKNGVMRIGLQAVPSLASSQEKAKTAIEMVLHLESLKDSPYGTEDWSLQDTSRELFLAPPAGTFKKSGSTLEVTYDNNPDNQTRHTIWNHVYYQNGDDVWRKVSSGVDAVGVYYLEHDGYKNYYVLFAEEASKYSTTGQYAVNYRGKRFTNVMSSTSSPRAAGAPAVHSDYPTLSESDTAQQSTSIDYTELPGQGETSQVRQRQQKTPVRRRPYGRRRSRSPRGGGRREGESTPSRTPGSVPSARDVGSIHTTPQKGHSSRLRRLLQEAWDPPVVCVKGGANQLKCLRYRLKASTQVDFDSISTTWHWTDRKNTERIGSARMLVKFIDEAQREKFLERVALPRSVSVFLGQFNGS
Kind of assay: Binding affinity to HPV1a recombinant E2 protein by surface plasmon resonance method. Summed up:
(§1)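 E2 proteins (full-length and HPV 1a domain constructs, FLAG-tagged) expressed in E. coli with 1 mM IPTG induction for 3 h and purified by FPLC. Proteins amine-coupled to sensor chip (EDC/NHS activation, 10 mM acetate pH 4.0–6.0, ethanolamine block). PT flowed at various concentrations in PBS pH 7.4, 0.005% Tween20, 5% glycerol, 5% DMSO, 20–30 µL/min, 25 °C. Reference flow cell subtracted, KD derived; replicates over two times.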
On the technique in general: Surface plasmon resonance follows binding to a sensor surface in real time, without labels.

For assay [3], the target named is T2, Regulatory protein E2 (Human papillomavirus type 1a) (UniProt P03118).
T2 sequence (whole entry): T1 sequence (P03118 whole entry)
The assay is described as follows: Inhibition of HPV1a E2-E7 protein interaction at 250 uM assessed as rate of E2 binding to E7 protein by surface plasmon resonance method. On the set-up: scale not given: the % may be the effect or the level left. Summed up:
(§2)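 SPR competition format: E2 protein at 0.1 µM was mixed with PT in 5% DMSO and injected at 30 µL/min, 25 °C. Bound E2 amount was compared at 115 s after injection. Buffer alone and PT without E2 served as sensorgram controls.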

Assay [4] addresses T3, Regulatory protein E2 (human papillomavirus 11, UniProt P04015).
T3 sequence (P04015 whole entry): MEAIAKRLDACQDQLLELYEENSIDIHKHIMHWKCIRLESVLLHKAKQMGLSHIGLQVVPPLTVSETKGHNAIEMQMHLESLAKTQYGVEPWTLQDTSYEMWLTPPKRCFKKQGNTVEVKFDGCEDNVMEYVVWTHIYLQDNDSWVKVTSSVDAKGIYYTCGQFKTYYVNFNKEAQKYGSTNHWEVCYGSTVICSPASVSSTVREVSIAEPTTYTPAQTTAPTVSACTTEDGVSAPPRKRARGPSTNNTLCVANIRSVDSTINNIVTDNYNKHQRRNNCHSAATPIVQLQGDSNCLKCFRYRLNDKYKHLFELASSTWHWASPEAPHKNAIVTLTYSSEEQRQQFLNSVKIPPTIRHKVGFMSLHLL
Kind of assay: Binding affinity to HPV11 recombinant E2 protein by surface plasmon resonance method. Summed up: as §1

Assay [5] addresses T1, Regulatory protein E2. Kind of assay: Binding affinity to HPV1a recombinant E2 protein activator domain by surface plasmon resonance assay. In short, it runs like this: as §1
The target of assay [6] is T1, Regulatory protein E2. The assay is described as follows: Binding affinity to HPV1a recombinant E2 protein hinge domain by surface plasmon resonance assay. Summed up: as §1
For assay [7], the target named is T2, Regulatory protein E2 (Human papillomavirus type 1a). Kind of assay: Inhibition of HPV1a E2-E7 protein interaction at 500 uM assessed as rate of E2 binding to E7 protein by surface plasmon resonance method. Set-up: scale not given: the % may be the effect or the level left. In short, it runs like this:
as §2

Assay [8] has as its target T4, Regulatory protein E2 (Human papillomavirus 16, UniProt P03120).
T4 sequence (P03120 whole entry): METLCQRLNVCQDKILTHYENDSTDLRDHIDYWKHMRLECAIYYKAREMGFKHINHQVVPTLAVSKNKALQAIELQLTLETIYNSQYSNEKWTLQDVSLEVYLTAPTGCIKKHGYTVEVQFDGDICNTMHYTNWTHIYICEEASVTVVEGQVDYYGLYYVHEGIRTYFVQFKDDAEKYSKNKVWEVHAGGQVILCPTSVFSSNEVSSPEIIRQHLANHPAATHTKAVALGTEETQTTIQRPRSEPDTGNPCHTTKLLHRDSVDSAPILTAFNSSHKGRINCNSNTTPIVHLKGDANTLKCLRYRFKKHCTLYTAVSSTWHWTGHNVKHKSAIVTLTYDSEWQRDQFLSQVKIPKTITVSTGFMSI
Kind of assay: Binding affinity to HPV16 recombinant E2 protein by surface plasmon resonance method. Summed up:
as §1

For assay [9], the target named is T2, Regulatory protein E2 (Human papillomavirus type 1a). The assay is described as follows: Inhibition of HPV1a recombinant E2 protein-DNA interaction by electron mobility shift assay.
Assay [10] addresses T1, Regulatory protein E2. Kind of assay: Binding affinity to HPV1a recombinant E2 protein DNA binding domain by surface plasmon resonance assay. Summed up:
as §1

Structures are written as SMILES. Calls of active or inactive are those of the source. The calls are words filed in the database; no cut-off is given here.

Turning to `COc1cc([C@@H]2c3cc4c(cc3[C@H](OC(=O)CCCCCNC(=O)CCCC[C@@H]3SC[C@@H]5NC(=O)N[C@@H]53)[C@H]3COC(=O)[C@H]23)OCO4)cc(OC)c1OC`, half-maximal inhibition in assay [1] (IC50) required 0.4 µM.

With `COc1cc([C@@H]2c3cc4c(cc3[C@@H](O[C@@H]3O[C@@H]5CO[C@@H](C)O[C@H]5[C@H](O)[C@H]3O)[C@H]3COC(=O)[C@H]23)OCO4)cc(OC)c1O` [ETOPOSIDE], the Kd on Regulatory protein E2 [2] was 210 µM. In addition, the Activity in assay [3] was 82%.

Regarding `COc1cc([C@@H]2c3cc4c(cc3[C@H](O)[C@H]3COC(=O)[C@H]23)OCO4)cc(OC)c1OC` [PODOFILOX], the Kd at Regulatory protein E2 [4] is 20.1 µM; at Regulatory protein E2 [5], more than 400 µM; at Regulatory protein E2 [6], 1.05 µM; at Regulatory protein E2 [2], 24.1 µM; on Regulatory protein E2 [8], 70.5 µM; on Regulatory protein E2 [10] it was more than 400 µM. Besides, the Activity in assay [7] came to 49.1%; in [3] it was 60.6%. Also, in assay [9], the result was inactive. In assay [1], this molecule came in with an IC50 of 0.007 µM.
